Molecules are shown by their SMILES. Calls of active or inactive are those of the source. No cut-off for these calls is given here.

For data set [1], the target named is Replicase polyprotein 1ab (Severe acute respiratory syndrome coronavirus 2) (UniProt P0DTD1). The experiment in a line: Competitive inhibition of N-terminal 6His/SUMO-tagged SARS-CoV-2 NSP14 expressed in Escherichia coli Rosetta 2 (DE3) PlysS cells using 5'GpppACCCCCCCCC-Biotin 3' and 3H-SAM as substrates at increasing concentration incubated for 30 mins by TopCount scintillation proximity assay. The procedure, abridged: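 Competition pattern read from IC50 shifts. […] Separately, SAM fixed at 1.25 μM (5× Km) with RNA varied up to 0.5 μM (10× Km). A linear rise of IC50 with substrate concentration was taken as competitive inhibition.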

In data set [2] the target is Histone-lysine N-methyltransferase EHMT2 (Homo sapiens) (UniProt Q96KQ7). The data set can be described thus: Inhibition of human G9a using biotin-tagged Histone H3 and 3H-SAM as substrate at 10 uM incubated for 1 hrs by TopCount scintillation proximity assay relative to control. The procedure, abridged: (§1)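 Human methyltransferase panel, radiometric assays. Each compound tested at a single 10 μM concentration in triplicate. Enzymes inhibited by more than 50% were taken on to concentration–response.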
Histone-lysine N-methyltransferase EHMT2 (Homo sapiens), sequence (Q96KQ7 whole entry): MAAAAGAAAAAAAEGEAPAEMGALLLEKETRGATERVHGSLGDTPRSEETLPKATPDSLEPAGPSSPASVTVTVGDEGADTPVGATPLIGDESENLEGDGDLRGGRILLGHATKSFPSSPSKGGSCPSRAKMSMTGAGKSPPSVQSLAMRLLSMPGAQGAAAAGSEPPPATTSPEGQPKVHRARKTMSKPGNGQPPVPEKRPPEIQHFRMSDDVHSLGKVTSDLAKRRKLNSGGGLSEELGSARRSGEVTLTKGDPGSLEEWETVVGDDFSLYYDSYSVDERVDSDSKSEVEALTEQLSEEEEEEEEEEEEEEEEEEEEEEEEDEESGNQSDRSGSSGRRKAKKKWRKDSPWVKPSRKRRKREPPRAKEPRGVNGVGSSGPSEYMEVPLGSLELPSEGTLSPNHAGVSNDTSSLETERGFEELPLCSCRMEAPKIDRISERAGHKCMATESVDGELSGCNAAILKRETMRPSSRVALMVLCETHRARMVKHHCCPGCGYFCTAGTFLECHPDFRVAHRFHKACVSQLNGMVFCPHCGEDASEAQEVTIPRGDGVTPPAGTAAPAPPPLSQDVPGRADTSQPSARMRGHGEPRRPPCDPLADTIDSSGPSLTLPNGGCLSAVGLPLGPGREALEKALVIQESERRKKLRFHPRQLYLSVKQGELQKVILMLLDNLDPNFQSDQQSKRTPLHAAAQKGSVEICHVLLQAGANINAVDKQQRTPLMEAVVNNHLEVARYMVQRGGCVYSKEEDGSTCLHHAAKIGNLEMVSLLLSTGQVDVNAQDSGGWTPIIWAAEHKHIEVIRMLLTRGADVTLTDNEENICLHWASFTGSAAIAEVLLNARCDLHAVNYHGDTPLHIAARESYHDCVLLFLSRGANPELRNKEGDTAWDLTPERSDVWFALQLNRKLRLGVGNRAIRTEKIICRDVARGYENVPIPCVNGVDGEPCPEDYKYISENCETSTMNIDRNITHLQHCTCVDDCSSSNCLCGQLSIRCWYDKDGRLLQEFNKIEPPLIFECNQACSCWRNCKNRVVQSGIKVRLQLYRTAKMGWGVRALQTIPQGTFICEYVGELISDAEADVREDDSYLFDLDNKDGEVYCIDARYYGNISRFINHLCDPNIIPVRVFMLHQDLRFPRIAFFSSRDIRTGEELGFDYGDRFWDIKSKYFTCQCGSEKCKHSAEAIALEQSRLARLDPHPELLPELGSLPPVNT

Data set [3] has as its target Histone-lysine N-methyltransferase 2A (Homo sapiens, UniProt Q03164). The experiment in a line: Inhibition of human MLL1 using biotin-tagged Histone H3 and 3H-SAM as substrate at 10 uM incubated for 1 hrs by TopCount scintillation proximity assay relative to control. The procedure, abridged: as §1
The target in data set [4] is Histone-lysine N-methyltransferase KMT5C (Homo sapiens) (UniProt Q86Y97). The experiment in a line: Inhibition of human SUV420H2 using Biotin-tagged H4K20me1 and 3H-SAM as substrate at 10 uM incubated for 1 hrs by TopCount scintillation proximity assay relative to control. The procedure, abridged: (§2)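 Selectivity panel against human SAM-dependent methyltransferases, radiometric format. Single test concentration of 10 μM, triplicate, read as percent inhibition.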
Histone-lysine N-methyltransferase KMT5C (Homo sapiens), sequence (Q86Y97 whole entry, looked up): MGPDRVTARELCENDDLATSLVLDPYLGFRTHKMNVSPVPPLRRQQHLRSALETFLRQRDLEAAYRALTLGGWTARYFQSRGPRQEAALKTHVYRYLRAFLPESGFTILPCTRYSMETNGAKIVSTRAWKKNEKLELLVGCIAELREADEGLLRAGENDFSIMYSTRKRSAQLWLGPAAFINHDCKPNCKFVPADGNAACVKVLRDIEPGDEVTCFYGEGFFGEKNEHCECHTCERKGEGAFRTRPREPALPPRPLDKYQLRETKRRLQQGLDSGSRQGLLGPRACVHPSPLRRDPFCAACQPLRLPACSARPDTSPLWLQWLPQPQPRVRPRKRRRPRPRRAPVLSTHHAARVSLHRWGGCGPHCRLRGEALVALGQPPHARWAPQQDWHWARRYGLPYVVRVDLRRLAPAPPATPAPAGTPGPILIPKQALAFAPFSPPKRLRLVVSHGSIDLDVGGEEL

The target of data set [5] is Histone-lysine N-methyltransferase SETD2 (Homo sapiens) (UniProt Q9BYW2). The data set can be described thus: Inhibition of human SETD2 using biotin-tagged Histone H3 and 3H-SAM as substrate at 10 uM incubated for 1 hrs by TopCount scintillation proximity assay relative to control. The procedure, abridged: as §2
Data set [6] deals with Histone-arginine methyltransferase CARM1 (Homo sapiens) (UniProt Q86X55). The experiment in a line: Inhibition of human PRMT4 using biotin-tagged Histone H3 and 3H-SAM as substrate at 10 uM incubated for 1 hrs by TopCount scintillation proximity assay relative to control. The procedure, abridged:
as §1

Data set [7] concerns the target Protein arginine N-methyltransferase 5 (Homo sapiens) (UniProt O14744). The data set can be described thus: Inhibition of human PRMT5 using biotin-tagged Histone H4 and 3H-SAM as substrate at 10 uM incubated for 1 hrs by TopCount scintillation proximity assay relative to control. The procedure, abridged: as §1
For data set [8], the target named is Histone-lysine N-methyltransferase, H3 lysine-36 specific (Homo sapiens) (UniProt Q96L73). The data set can be described thus: Inhibition of human NSD1 using chicken nucleosome and 3H-SAM as substrate at 10 uM incubated for 1 hrs by TopCount scintillation proximity assay relative to control. The procedure, abridged: as §1
Data set [9] deals with Replicase polyprotein 1ab (Severe acute respiratory syndrome coronavirus 2, UniProt P0DTD1). The data set can be described thus: Inhibition of N-terminal 6His/SUMO-tagged SARS-CoV-2 NSP14 expressed in Escherichia coli Rosetta 2 (DE3) PlysS cells using 5'GpppACCCCCCCCC-Biotin 3' and 3H-SAM as substrates incubated for 30 mins by TopCount scintillation proximity assay.
The target in data set [10] is Histone-lysine N-methyltransferase SUV39H2 (Homo sapiens) (UniProt Q9H5I1). The data set can be described thus: Inhibition of human SUV39H2 using Biotin-tagged histone H3 and 3H-SAM as substrate at 10 uM incubated for 1 hrs by TopCount scintillation proximity assay relative to control. The procedure, abridged: as §2
Histone-lysine N-methyltransferase SUV39H2 (Homo sapiens), sequence (Q9H5I1 whole entry): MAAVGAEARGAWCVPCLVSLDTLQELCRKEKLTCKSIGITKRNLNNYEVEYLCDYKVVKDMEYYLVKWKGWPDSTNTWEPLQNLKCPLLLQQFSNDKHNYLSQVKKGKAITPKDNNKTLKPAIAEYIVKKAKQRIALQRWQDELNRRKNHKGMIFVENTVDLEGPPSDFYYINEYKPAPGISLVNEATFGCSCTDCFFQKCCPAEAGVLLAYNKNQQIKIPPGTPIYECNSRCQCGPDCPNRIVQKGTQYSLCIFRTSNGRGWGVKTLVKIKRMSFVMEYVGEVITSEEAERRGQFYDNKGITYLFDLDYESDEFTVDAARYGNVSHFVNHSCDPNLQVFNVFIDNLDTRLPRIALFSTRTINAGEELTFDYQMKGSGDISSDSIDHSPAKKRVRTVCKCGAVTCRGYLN
The target in data set [11] is Histone-lysine N-methyltransferase SUV39H1 (Homo sapiens) (UniProt O43463). The experiment in a line: Inhibition of human SUV39H1 using Biotin-tagged histone H3 and 3H-SAM as substrate at 10 uM incubated for 1 hrs by TopCount scintillation proximity assay relative to control. The procedure, abridged: as §2
Histone-lysine N-methyltransferase SUV39H1 (Homo sapiens), sequence (O43463 whole entry): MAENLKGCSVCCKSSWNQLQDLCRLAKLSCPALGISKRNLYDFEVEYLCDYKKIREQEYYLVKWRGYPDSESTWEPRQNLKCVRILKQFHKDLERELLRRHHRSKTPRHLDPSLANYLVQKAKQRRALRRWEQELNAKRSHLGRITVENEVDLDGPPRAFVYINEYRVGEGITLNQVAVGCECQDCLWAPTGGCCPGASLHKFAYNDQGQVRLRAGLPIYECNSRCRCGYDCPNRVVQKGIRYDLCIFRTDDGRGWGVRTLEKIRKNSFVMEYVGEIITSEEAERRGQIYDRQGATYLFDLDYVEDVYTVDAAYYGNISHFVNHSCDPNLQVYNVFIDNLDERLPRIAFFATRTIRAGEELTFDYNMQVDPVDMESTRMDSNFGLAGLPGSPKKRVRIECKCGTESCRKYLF
Data set [12] has as its target Protein arginine N-methyltransferase 8 (Homo sapiens) (UniProt Q9NR22). The experiment in a line: Inhibition of human PRMT8 using biotin-tagged Histone H4 and 3H-SAM as substrate at 10 uM incubated for 1 hrs by TopCount scintillation proximity assay relative to control. The procedure, abridged:
as §1

Data set [13] addresses Histone-lysine N-methyltransferase EHMT1 (Homo sapiens) (UniProt Q9H9B1). The data set can be described thus: Inhibition of human GLP using biotin-tagged Histone H3 and 3H-SAM as substrate at 10 uM incubated for 1 hrs by TopCount scintillation proximity assay relative to control. The procedure, abridged:
as §1

The nature of data set [14]: Aggregation property of the compound in KPi buffer at pH 7.0 assessed as formation of colloid-like particles by dynamic light scattering analysis. Format: physicochemical. The procedure, abridged:
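Compounds diluted as 8-point half-log series in filtered 50 mM KPi, pH 7.0, with 1% v/v DMSO final. Particles detected by dynamic light scattering, triplicate at each concentration. CAC taken as the intersection of separate nonlinear fits to aggregating (>10^6 scattering intensity) and non-aggregating data.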

Data set [15] addresses Histone-lysine N-methyltransferase NSD2 (Homo sapiens) (UniProt O96028). The data set can be described thus: Inhibition of human NSD2 using chicken nucleosome and 3H-SAM as substrate at 10 uM incubated for 1 hrs by TopCount scintillation proximity assay relative to control. The procedure, abridged: as §1

Histone-arginine methyltransferase CARM1 (Homo sapiens), sequence (Q86X55 whole entry): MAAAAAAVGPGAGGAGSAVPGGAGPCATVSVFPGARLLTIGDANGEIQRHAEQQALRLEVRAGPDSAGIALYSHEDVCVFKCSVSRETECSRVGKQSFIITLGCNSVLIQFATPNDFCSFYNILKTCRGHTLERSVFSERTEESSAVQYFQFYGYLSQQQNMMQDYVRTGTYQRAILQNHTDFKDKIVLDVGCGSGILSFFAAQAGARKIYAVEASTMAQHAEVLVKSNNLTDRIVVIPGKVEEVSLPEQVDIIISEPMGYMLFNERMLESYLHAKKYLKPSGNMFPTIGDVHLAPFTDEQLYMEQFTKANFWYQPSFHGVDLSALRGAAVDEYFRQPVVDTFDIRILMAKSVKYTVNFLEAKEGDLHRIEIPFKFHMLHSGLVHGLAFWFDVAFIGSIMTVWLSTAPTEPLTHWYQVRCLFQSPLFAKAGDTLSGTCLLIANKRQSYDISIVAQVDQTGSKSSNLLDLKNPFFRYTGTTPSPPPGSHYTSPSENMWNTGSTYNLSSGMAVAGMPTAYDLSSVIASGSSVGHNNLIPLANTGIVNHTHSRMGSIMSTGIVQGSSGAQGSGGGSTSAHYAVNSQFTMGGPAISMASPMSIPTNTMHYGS
Histone-lysine N-methyltransferase NSD2 (Homo sapiens), sequence (O96028 whole entry): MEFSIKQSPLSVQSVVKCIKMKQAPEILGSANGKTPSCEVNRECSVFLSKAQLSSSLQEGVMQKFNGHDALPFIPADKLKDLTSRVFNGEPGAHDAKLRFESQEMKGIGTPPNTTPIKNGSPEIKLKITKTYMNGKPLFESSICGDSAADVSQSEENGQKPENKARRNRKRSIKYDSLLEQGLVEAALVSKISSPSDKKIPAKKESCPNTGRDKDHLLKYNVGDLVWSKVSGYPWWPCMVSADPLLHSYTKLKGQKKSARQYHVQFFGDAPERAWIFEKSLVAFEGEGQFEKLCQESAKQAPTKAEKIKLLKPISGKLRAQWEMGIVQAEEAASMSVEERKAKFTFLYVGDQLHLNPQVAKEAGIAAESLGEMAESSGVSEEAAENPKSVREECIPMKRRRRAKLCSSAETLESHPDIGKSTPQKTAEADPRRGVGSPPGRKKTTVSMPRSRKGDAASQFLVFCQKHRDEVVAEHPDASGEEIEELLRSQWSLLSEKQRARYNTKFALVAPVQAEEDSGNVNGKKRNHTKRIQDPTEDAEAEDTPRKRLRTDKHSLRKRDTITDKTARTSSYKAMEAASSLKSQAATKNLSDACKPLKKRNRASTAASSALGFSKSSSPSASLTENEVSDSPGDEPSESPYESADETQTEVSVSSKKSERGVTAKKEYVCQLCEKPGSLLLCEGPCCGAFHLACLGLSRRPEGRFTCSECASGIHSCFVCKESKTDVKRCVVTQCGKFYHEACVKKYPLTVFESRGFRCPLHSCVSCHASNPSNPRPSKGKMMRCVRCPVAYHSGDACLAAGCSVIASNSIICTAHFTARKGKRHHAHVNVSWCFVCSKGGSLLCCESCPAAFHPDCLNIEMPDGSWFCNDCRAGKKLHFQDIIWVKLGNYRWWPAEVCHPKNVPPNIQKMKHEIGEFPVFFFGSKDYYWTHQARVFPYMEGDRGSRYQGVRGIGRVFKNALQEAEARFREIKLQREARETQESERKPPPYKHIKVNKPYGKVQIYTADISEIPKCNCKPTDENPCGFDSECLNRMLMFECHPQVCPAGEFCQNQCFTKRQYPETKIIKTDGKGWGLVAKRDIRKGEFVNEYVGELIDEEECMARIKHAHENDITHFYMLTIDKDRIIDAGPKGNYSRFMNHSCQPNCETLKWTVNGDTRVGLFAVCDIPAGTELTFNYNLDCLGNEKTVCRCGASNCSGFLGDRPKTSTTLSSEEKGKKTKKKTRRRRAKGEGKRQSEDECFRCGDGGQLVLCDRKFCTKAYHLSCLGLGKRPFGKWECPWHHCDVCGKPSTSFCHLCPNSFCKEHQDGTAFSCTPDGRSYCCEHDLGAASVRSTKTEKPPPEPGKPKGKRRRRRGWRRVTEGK
Protein arginine N-methyltransferase 8 (Homo sapiens), sequence (Q9NR22 2-394 limits assumed): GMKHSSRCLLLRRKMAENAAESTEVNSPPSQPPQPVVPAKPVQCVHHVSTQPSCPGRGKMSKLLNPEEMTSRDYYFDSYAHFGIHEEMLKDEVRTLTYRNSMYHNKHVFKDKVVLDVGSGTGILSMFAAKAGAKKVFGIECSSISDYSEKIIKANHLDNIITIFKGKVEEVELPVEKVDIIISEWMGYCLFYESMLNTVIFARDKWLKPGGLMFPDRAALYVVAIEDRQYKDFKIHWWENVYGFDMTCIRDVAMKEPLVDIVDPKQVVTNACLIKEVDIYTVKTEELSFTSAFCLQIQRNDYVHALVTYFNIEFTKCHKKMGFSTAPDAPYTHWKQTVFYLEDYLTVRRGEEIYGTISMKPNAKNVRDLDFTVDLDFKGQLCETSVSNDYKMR

Regarding `Cc1c(C(=O)/C=C/c2ccc(O)c([N+](=O)[O-])c2)c(C#N)c2n1CCC2`, the inhibition entry in data set [1] was “Active”. Besides, the inhibition in data set [2], in data set [3], in data set [4], in data set [5], in [6] and in data set [7] was less than 50% each time. Moreover, the inhibition in data set [8], in data set [10], in data set [11], in [12], in data set [13] and in data set [15] was less than 50% throughout. The molecule also had an IC50 in [9] of 50 µM. The Activity entry in data set [14] was “Not Active”.
